Results on twelve molecules are retold here after ChEMBL document CHEMBL5257137, “Inhibition of Thiamine Diphosphate-Dependent Enzymes by Triazole-Based Thiamine Analogues” (ACS Med Chem Lett, 2023).

The term IC50 denotes the point on the concentration scale where inhibition reaches its midpoint. The inhibition is the share of the control response that was lost under treatment. For orientation: Ki means a measure of affinity in units of concentration, obtained from inhibition or displacement.

The first experiment has as its system Plasmodium falciparum. In words: Antiplasmodial activity against chloroquine-sensitive Plasmodium falciparum 3D7 infected in human erythrocyte assessed as inhibition of parasite proliferation in presence of 2.97uM thiamine by SYBR-Safe assay. Format: functional, organism-based. Conditions: 3D7, Erythrocyte. The essentials:
(§1)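 P. falciparum 3D7-infected erythrocytes were exposed to compound in culture medium with added thiamine, 2.97 μM or 297 μM. Proliferation was read as parasite DNA by SYBR-Safe assay.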
Regarding `Cc1ncc(C[n+]2csc(CCO)c2C)c(O)n1`, the IC50 was 5200 µM.

The next experiment has as its system Plasmodium falciparum. Kind of experiment: Antiplasmodial activity against chloroquine-sensitive Plasmodium falciparum 3D7 infected in human erythrocyte assessed as inhibition of parasite proliferation in presence of 297uM thiamine by SYBR-Safe assay. It is filed as functional, organism-based. Conditions: 3D7, Erythrocyte. The essentials: as §1
In the case of `Cc1ncc(C[n+]2csc(CCO)c2C)c(O)n1`, the IC50 was found to be 5500 µM.

Another experiment deals with Escherichia coli. In words: Inhibition of Escherichia coli OGDHc E1 subunit assessed as DCPIP reduction at 250 uM preincubated for 60 mins followed by […] addition using 50 uM ThDP as substrate by microplate reader analysis.
Conditions: not given
The procedure, abridged: (§2)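 Single-point preliminary screen with compound at 250 μM and ThDP at 50 μM. Values are means of three technical replicates.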
Regarding `Cc1ncc(Cn2cc(CCCCn3cc(-c4ccc(F)cc4)nn3)nn2)c(N)n1`, the inhibition is less than 20%.

Consider `Cc1ncc(Cn2cc(CCCn3cc(-c4ccc(F)cc4)nn3)nn2)c(N)n1`, for which the inhibition is less than 20%.

`COc1ccc(-c2cn(CCCc3cn(Cc4cnc(C)nc4N)nn3)nn2)cc1`: the inhibition was less than 20%.

Take `Cc1ncc(Cn2cc(CCCn3cc(-c4ccccc4)nn3)nn2)c(N)n1`: the inhibition was less than 20%.

As for `Cc1ncc(Cn2cc(CCCCn3cc(-c4ccccc4)nn3)nn2)c(N)n1`, the inhibition is less than 20%.

Turning to `COc1ccc(-c2cn(CCCCc3cn(Cc4cnc(C)nc4N)nn3)nn2)cc1`, the inhibition was less than 20%.

Another experiment deals with Plasmodium falciparum. In words: Antiplasmodial activity against chloroquine-sensitive Plasmodium falciparum 3D7 infected in human erythrocyte assessed as inhibition of parasite proliferation in thiamine free medium by SYBR-Safe assay. It is filed as functional, organism-based. Particulars: 3D7, Erythrocyte. The essentials: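 3D7 parasites in human erythrocytes cultured in thiamine-free medium with a range of compound concentrations. […] Means come from three independent experiments, each run in three technical replicates.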
As for `Cc1ncc(C[n+]2csc(CCO)c2C)c(O)n1`, the IC50 was found to be 11 µM.

As to `Cc1ncc(Cn2cc(CCCCC(=O)NO)nn2)c(N)n1`, the IC50 was 3 µM.

The subject of the next experiment is Aerococcus viridans. In words: Inhibition of Aerococcus viridans pyruvate oxidase at 250 uM preincubated for 30 mins followed by pyruvate addition using 125 uM ThDP as substrate by microplate reader analysis.
Conditions: not given
`COc1ccc(-c2cn(CCc3cn(Cc4cnc(C)nc4N)nn3)nn2)cc1`: the inhibition was less than 20%.

In turn, `Cc1ncc(Cn2cc(CCCCn3cc(-c4ccc(F)cc4)nn3)nn2)c(N)n1` showed an inhibition of less than 20%.

`Cc1ncc(Cn2cc(CCCn3cc(-c4ccc(F)cc4)nn3)nn2)c(N)n1` gave an inhibition of less than 20%.

`COc1ccc(-c2cn(CCCc3cn(Cc4cnc(C)nc4N)nn3)nn2)cc1` showed an inhibition of less than 20%.

In turn, `Cc1ncc(Cn2cc(CCCn3cc(-c4ccccc4)nn3)nn2)c(N)n1` gave an inhibition of less than 20%.

Consider `Cc1ncc(Cn2cc(CCCCn3cc(-c4ccccc4)nn3)nn2)c(N)n1`, for which the inhibition was less than 20%.

As for `Cc1ncc(Cn2cc(CCn3cc(-c4ccccc4)nn3)nn2)c(N)n1`, the inhibition is less than 20%.

`Cc1ncc(Cn2cc(CCn3cc(-c4ccc(F)cc4)nn3)nn2)c(N)n1` came in with an inhibition of less than 20%.

In turn, `COc1ccc(-c2cn(CCCCc3cn(Cc4cnc(C)nc4N)nn3)nn2)cc1` gave an inhibition of less than 20%.

The subject of another experiment is Plasmodium falciparum. Kind of experiment: Antiplasmodial activity against Plasmodium falciparum 3D7 infected in human erythrocyte assessed as intraerythrocytic growth inhibition in thiamine-free medium by [3H]-hypoxanthine incorporation assay. Format: functional, organism-based. Conditions: 3D7, Erythrocyte.
Consider `Cc1ncc(C[n+]2csc(CCO)c2C)c(O)n1`, for which the IC50 was 11 µM.

The next experiment has as its system Plasmodium falciparum. In words: Antiplasmodial activity against Plasmodium falciparum 3D7 infected in human erythrocyte assessed as intraerythrocytic growth inhibition in presence thiamine-rich medium by [3H]-hypoxanthine incorporation assay. It is filed as functional, organism-based. Conditions: 3D7, Erythrocyte.
With `Cc1ncc(C[n+]2csc(CCO)c2C)c(O)n1`, the IC50 was found to be 5.2 µM.

The target in the next experiment is T1, Pyruvate dehydrogenase E1 component subunit alpha, somatic form, mitochondrial (Sus scrofa, UniProt P29804).
T1 sequence (P29804 whole entry): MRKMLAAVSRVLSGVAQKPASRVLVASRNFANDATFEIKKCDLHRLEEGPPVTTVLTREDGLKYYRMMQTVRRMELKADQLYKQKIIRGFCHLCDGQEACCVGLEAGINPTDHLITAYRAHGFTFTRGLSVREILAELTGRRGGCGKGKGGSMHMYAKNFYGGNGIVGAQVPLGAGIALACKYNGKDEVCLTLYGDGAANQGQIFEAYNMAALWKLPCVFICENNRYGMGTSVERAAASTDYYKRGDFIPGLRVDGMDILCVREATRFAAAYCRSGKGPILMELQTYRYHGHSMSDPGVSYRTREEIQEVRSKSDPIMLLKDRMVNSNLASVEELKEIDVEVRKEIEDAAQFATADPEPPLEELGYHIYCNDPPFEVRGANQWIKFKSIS
In words: Inhibition of porcine PDHc E1-subunit assessed as inhibition constant preincubated for 30 mins followed by pyruvate addition using 10 uM ThDP as substrate by microplate reader analysis.
Conditions: not given
In the case of `Cc1ncc(Cn2cc(CCCC(=O)NO)nn2)c(N)n1`, the Ki worked out at 0.045 µM.

With `Cc1ncc(Cn2cc(CCCCC(=O)NO)nn2)c(N)n1`, the Ki came out at 0.04 µM.

For another experiment, the system named is Escherichia coli. In words: Inhibition of Escherichia coli OGDHc E1 subunit assessed as DCPIP reduction at 250 uM preincubated for 60 mins followed by […] addition using 125 uM ThDP as substrate by microplate reader analysis.
Conditions: not given
As for `COc1ccc(-c2cn(CCc3cn(Cc4cnc(C)nc4N)nn3)nn2)cc1`, the inhibition is less than 20%.

Take `Cc1ncc(Cn2cc(CCCCn3cc(-c4ccc(F)cc4)nn3)nn2)c(N)n1`: the inhibition was less than 20%.

For the molecule `Cc1ncc(Cn2cc(CCCn3cc(-c4ccc(F)cc4)nn3)nn2)c(N)n1`, the inhibition is less than 20%.

`COc1ccc(-c2cn(CCCc3cn(Cc4cnc(C)nc4N)nn3)nn2)cc1`: the inhibition was less than 20%.

Turning to `Cc1ncc(Cn2cc(CCCn3cc(-c4ccccc4)nn3)nn2)c(N)n1`, the inhibition was less than 20%.

With `Cc1ncc(Cn2cc(CCCCn3cc(-c4ccccc4)nn3)nn2)c(N)n1`, the inhibition is less than 20%.

`Cc1ncc(Cn2cc(CCn3cc(-c4ccccc4)nn3)nn2)c(N)n1`: the inhibition is less than 20%.

Regarding `Cc1ncc(Cn2cc(CCn3cc(-c4ccc(F)cc4)nn3)nn2)c(N)n1`, the inhibition was less than 20%.

Take `COc1ccc(-c2cn(CCCCc3cn(Cc4cnc(C)nc4N)nn3)nn2)cc1`: the inhibition was less than 20%.

In a further experiment the test system is Aerococcus viridans. In words: Inhibition of Aerococcus viridans pyruvate oxidase at 250 uM preincubated for 30 mins followed by pyruvate addition using 50 uM ThDP as substrate by microplate reader analysis.
Conditions: not given
The procedure, abridged:
as §2
Regarding `COc1ccc(-c2cn(CCc3cn(Cc4cnc(C)nc4N)nn3)nn2)cc1`, the inhibition is less than 20%.

The molecule `Cc1ncc(Cn2cc(CCCCn3cc(-c4ccc(F)cc4)nn3)nn2)c(N)n1` came in with an inhibition of less than 20%.

The molecule `Cc1ncc(Cn2cc(CCCn3cc(-c4ccc(F)cc4)nn3)nn2)c(N)n1` yielded an inhibition of less than 20%.

The molecule `COc1ccc(-c2cn(CCCc3cn(Cc4cnc(C)nc4N)nn3)nn2)cc1` had an inhibition of less than 20%.

Turning to `Cc1ncc(Cn2cc(CCCn3cc(-c4ccccc4)nn3)nn2)c(N)n1`, the inhibition was less than 20%.

Turning to `Cc1ncc(Cn2cc(CCCCn3cc(-c4ccccc4)nn3)nn2)c(N)n1`, the inhibition is less than 20%.

`Cc1ncc(Cn2cc(CCn3cc(-c4ccc(F)cc4)nn3)nn2)c(N)n1` came in with an inhibition of less than 20%.

Molecule `COc1ccc(-c2cn(CCCCc3cn(Cc4cnc(C)nc4N)nn3)nn2)cc1` had an inhibition of less than 20%.

The next experiment addresses T1, Pyruvate dehydrogenase E1 component subunit alpha, somatic form, mitochondrial. Kind of experiment: Inhibition of porcine PDHc E1-subunit assessed as DCPIP reduction preincubated for 30 mins followed by pyruvate addition using 10 uM ThDP as substrate by microplate reader analysis.
Conditions: not given
`COc1ccc(-c2cn(CCCCc3cn(Cc4cnc(C)nc4N)nn3)nn2)cc1`: the IC50 was found to be 6 µM.

`Cc1ncc(Cn2cc(CCCC(=O)NO)nn2)c(N)n1`: the IC50 is 9 µM.

As to `Cc1ncc(Cn2cc(CCCCC(=O)NO)nn2)c(N)n1`, the IC50 stood at 8 µM.
